Converted amounts (≈) assume the structure as drawn.
What was measured:
Assay type in all cases: functional
Staphylococcus aureus [1] = experiment: Antimicrobial activity against methicillin-resistant Staphylococcus aureus 16684 by broth dilution method
Summary of the method: (§1)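 Oxacillin MIC by broth dilution per CLSI guidelines, on clinical MRSA isolates collected March 2004–June 2005 at a county hospital in Braşov, Romania. Bacterial suspensions were incubated 24 h at 37°C and growth was read as OD600. S. aureus MRSA252 and MSSA476 served as positive and negative controls.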

Staphylococcus aureus [2] = experiment: Antimicrobial activity against methicillin-resistant Staphylococcus aureus 16672 by broth dilution method; summary of the method: as §1
Staphylococcus aureus [3] = experiment: Antimicrobial activity against methicillin-resistant Staphylococcus aureus 16645 by broth dilution method; summary of the method: as §1
Staphylococcus aureus [4] = experiment: Antimicrobial activity against methicillin-resistant Staphylococcus aureus 16646 by broth dilution method; summary of the method: as §1
Staphylococcus aureus [5] = experiment: Antimicrobial activity against methicillin-resistant Staphylococcus aureus 16651 by broth dilution method; summary of the method: as §1
Staphylococcus aureus [6] = experiment: Antimicrobial activity against methicillin-resistant Staphylococcus aureus 16652 by broth dilution method; summary of the method: as §1
Staphylococcus aureus [7] = experiment: Antimicrobial activity against methicillin-resistant Staphylococcus aureus 16653 by broth dilution method; summary of the method: as §1
Staphylococcus aureus [8] = experiment: Antimicrobial activity against methicillin-resistant Staphylococcus aureus 16656 by broth dilution method; summary of the method: as §1
Staphylococcus aureus [9] = experiment: Antimicrobial activity against methicillin-resistant Staphylococcus aureus 16658 by broth dilution method; summary of the method: as §1
Staphylococcus aureus [10] = experiment: Antimicrobial activity against methicillin-resistant Staphylococcus aureus 16666 by broth dilution method; summary of the method: as §1
Staphylococcus aureus [11] = experiment: Antimicrobial activity against methicillin-resistant Staphylococcus aureus 16670 by broth dilution method; summary of the method: as §1
Staphylococcus aureus [12] = experiment: Antimicrobial activity against methicillin-resistant Staphylococcus aureus 16671 by broth dilution method; summary of the method: as §1
Staphylococcus aureus [13] = experiment: Antimicrobial activity against methicillin-resistant Staphylococcus aureus 16676 by broth dilution method; summary of the method: as §1
Staphylococcus aureus [14] = experiment: Antimicrobial activity against methicillin-resistant Staphylococcus aureus 16677 by broth dilution method; summary of the method: as §1
Staphylococcus aureus [15] = experiment: Antimicrobial activity against methicillin-resistant Staphylococcus aureus 16680 by broth dilution method; summary of the method: as §1
Staphylococcus aureus [16] = experiment: Antimicrobial activity against methicillin-resistant Staphylococcus aureus 16686 by broth dilution method; summary of the method: as §1
Staphylococcus aureus [17] = experiment: Antimicrobial activity against methicillin-resistant Staphylococcus aureus 16687 by broth dilution method; summary of the method: as §1
Staphylococcus aureus [18] = experiment: Antimicrobial activity against methicillin-resistant Staphylococcus aureus 16698 by broth dilution method; summary of the method: as §1
Staphylococcus aureus [19] = experiment: Antimicrobial activity against methicillin-resistant Staphylococcus aureus 16699 by broth dilution method; summary of the method: as §1
Staphylococcus aureus [20] = experiment: Antimicrobial activity against methicillin-resistant Staphylococcus aureus 16700 by broth dilution method; summary of the method: as §1
Staphylococcus aureus [21] = experiment: Antimicrobial activity against methicillin-resistant Staphylococcus aureus 16702 by broth dilution method; summary of the method: as §1
Staphylococcus aureus [22] = experiment: Antimicrobial activity against methicillin-resistant Staphylococcus aureus 16704 by broth dilution method; summary of the method: as §1
Staphylococcus aureus [23] = experiment: Antimicrobial activity against methicillin-resistant Staphylococcus aureus 16674 by broth dilution method; summary of the method: as §1
Staphylococcus aureus [24] = experiment: Antimicrobial activity against methicillin-resistant Staphylococcus aureus 16678 by broth dilution method; summary of the method: as §1
Staphylococcus aureus [25] = experiment: Antimicrobial activity against methicillin-resistant Staphylococcus aureus 16679 by broth dilution method; summary of the method: as §1
Staphylococcus aureus [26] = experiment: Antimicrobial activity against methicillin-resistant Staphylococcus aureus 16683 by broth dilution method; summary of the method: as §1
Staphylococcus aureus [27] = experiment: Antimicrobial activity against methicillin-resistant Staphylococcus aureus 16688 by broth dilution method; summary of the method: as §1
Staphylococcus aureus [28] = experiment: Antimicrobial activity against methicillin-resistant Staphylococcus aureus 16689 by broth dilution method; summary of the method: as §1
Staphylococcus aureus [29] = experiment: Antimicrobial activity against methicillin-resistant Staphylococcus aureus 16691 by broth dilution method; summary of the method: as §1
Staphylococcus aureus [30] = experiment: Antimicrobial activity against methicillin-resistant Staphylococcus aureus 16692 by broth dilution method; summary of the method: as §1
Staphylococcus aureus [31] = experiment: Antimicrobial activity against methicillin-resistant Staphylococcus aureus 16695 by broth dilution method; summary of the method: as §1
Staphylococcus aureus [32] = experiment: Antimicrobial activity against methicillin-resistant Staphylococcus aureus 16696 by broth dilution method; summary of the method: as §1
Staphylococcus aureus [33] = experiment: Antimicrobial activity against methicillin-resistant Staphylococcus aureus 16703 by broth dilution method; summary of the method: as §1
Staphylococcus aureus [34] = experiment: Antimicrobial activity against methicillin-resistant Staphylococcus aureus 16708 by broth dilution method; summary of the method: as §1
Staphylococcus aureus [35] = experiment: Antimicrobial activity against methicillin-resistant Staphylococcus aureus HDG2 by broth dilution method
Staphylococcus aureus [36] = experiment: Antimicrobial activity against methicillin-resistant Staphylococcus aureus 85/2082 by broth dilution method

Q: Cc1onc(-c2ccccc2)c1C(=O)N[C@@H]1C(=O)N2[C@@H]1SC(C)(C)[C@@H]2C(=O)O [OXACILLIN] was tested. Which MIC (Staphylococcus aureus [1]) did it give?
A: 256 µg/mL (≈ 638 µM)

Q: And the MIC (Staphylococcus aureus [2])?
A: 8 µg/mL (≈ 19.9 µM)

Q: What about the MIC (Staphylococcus aureus [3]) of the same compound?
A: > 512 µg/mL

Q: What about the MIC (Staphylococcus aureus [4]) of the same compound?
A: 512 µg/mL (≈ 1280 µM)

Q: And the MIC (Staphylococcus aureus [5])?
A: 512 µg/mL (≈ 1280 µM)

Q: And the MIC (Staphylococcus aureus [6])?
A: 512 µg/mL (≈ 1280 µM)

Q: And the MIC (Staphylococcus aureus [7])?
A: 512 µg/mL (≈ 1280 µM)

Q: And the MIC (Staphylococcus aureus [8])?
A: 512 µg/mL (≈ 1280 µM)

Q: And the MIC (Staphylococcus aureus [9])?
A: 256 µg/mL (≈ 638 µM)

Q: What about the MIC (Staphylococcus aureus [10]) of the same compound?
A: 256 µg/mL (≈ 638 µM)

Q: And the MIC (Staphylococcus aureus [11])?
A: 512 µg/mL (≈ 1280 µM)

Q: And the MIC (Staphylococcus aureus [12])?
A: 512 µg/mL (≈ 1280 µM)

Q: What about the MIC (Staphylococcus aureus [13]) of the same compound?
A: 512 µg/mL (≈ 1280 µM)

Q: And the MIC (Staphylococcus aureus [14])?
A: 256 µg/mL (≈ 638 µM)

Q: What about the MIC (Staphylococcus aureus [15]) of the same compound?
A: 512 µg/mL (≈ 1280 µM)

Q: What about the MIC (Staphylococcus aureus [16]) of the same compound?
A: 512 µg/mL (≈ 1280 µM)

Q: What about the MIC (Staphylococcus aureus [17]) of the same compound?
A: 512 µg/mL (≈ 1280 µM)

Q: What about the MIC (Staphylococcus aureus [18]) of the same compound?
A: 512 µg/mL (≈ 1280 µM)

Q: And the MIC (Staphylococcus aureus [19])?
A: 256 µg/mL (≈ 638 µM)

Q: And the MIC (Staphylococcus aureus [20])?
A: 512 µg/mL (≈ 1280 µM)

Q: What about the MIC (Staphylococcus aureus [21]) of the same compound?
A: 512 µg/mL (≈ 1280 µM)

Q: And the MIC (Staphylococcus aureus [22])?
A: 512 µg/mL (≈ 1280 µM)

Q: And the MIC (Staphylococcus aureus [23])?
A: 256 µg/mL (≈ 638 µM)

Q: What about the MIC (Staphylococcus aureus [24]) of the same compound?
A: 256 µg/mL (≈ 638 µM)

Q: What about the MIC (Staphylococcus aureus [25]) of the same compound?
A: 512 µg/mL (≈ 1280 µM)

Q: And the MIC (Staphylococcus aureus [26])?
A: 256 µg/mL (≈ 638 µM)

Q: What about the MIC (Staphylococcus aureus [27]) of the same compound?
A: 512 µg/mL (≈ 1280 µM)

Q: What about the MIC (Staphylococcus aureus [28]) of the same compound?
A: 512 µg/mL (≈ 1280 µM)

Q: And the MIC (Staphylococcus aureus [29])?
A: 256 µg/mL (≈ 638 µM)

Q: And the MIC (Staphylococcus aureus [30])?
A: 256 µg/mL (≈ 638 µM)

Q: And the MIC (Staphylococcus aureus [31])?
A: 512 µg/mL (≈ 1280 µM)

Q: What about the MIC (Staphylococcus aureus [32]) of the same compound?
A: 512 µg/mL (≈ 1280 µM)

Q: And the MIC (Staphylococcus aureus [33])?
A: 256 µg/mL (≈ 638 µM)

Q: What about the MIC (Staphylococcus aureus [34]) of the same compound?
A: 256 µg/mL (≈ 638 µM)

Q: And the MIC (Staphylococcus aureus [35])?
A: 64 µg/mL (≈ 159 µM)

Q: What about the MIC (Staphylococcus aureus [36]) of the same compound?
A: 16 µg/mL (≈ 39.9 µM)

— ChEMBL document CHEMBL1629696, “Identification of a novel transposon (Tn6072) and a truncated staphylococcal cassette chromosome mec element in methicillin-resistant Staphylococcus aureus ST239” (2010)
